Laboratory results as given in ChEMBL document CHEMBL1287747, “Highly active antimycobacterial derivatives of benzoxazine” (2010).
Values after ≈ are worked out from the molar mass of the structure shown.

Legend:
Type in all cases: functional
[1] = tested on: Mycobacterium kansasii; test: Antimycobacterial activity against Mycobacterium kansasii CNCTC My 235/80 after 14 days by microdilution method; conditions: CNCTC My 235/80, 336 h
Outline: (§1)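 Strains from the Czech National Collection of Type Cultures, tested by dilution micromethod in Šula semisynthetic medium. Incubated at 37 °C and read at 14 and 21 days. MIC is the lowest concentration inhibiting growth.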

[2] = tested on: Mycobacterium tuberculosis; test: Antimycobacterial activity against Mycobacterium tuberculosis CNCTC My 331/88 after 21 days by microdilution method; conditions: CNCTC My 331/88, 504 h; outline: as §1
[3] = tested on: Mycobacterium kansasii; test: Antimycobacterial activity against Mycobacterium kansasii CNCTC My 235/80 after 21 days by microdilution method; conditions: CNCTC My 235/80, 504 h; outline: as §1
[4] = tested on: Mycobacterium kansasii; test: Antimycobacterial activity against Mycobacterium kansasii 6509/96 after 21 days by microdilution method; conditions: 6509/96, 504 h
Outline: (§2)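 Clinical isolate that, unlike the standard strain, is not isoniazid-resistant. Tested by dilution micromethod in Šula semisynthetic medium, with compounds added in DMSO at final 1000 down to 0.25 µmol/L in twofold steps. Löwenstein-Jensen plate used as inoculum sterility and growth control. Incubated at 37 °C and read at 14 and 21 days. MIC is the lowest concentration inhibiting growth.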

[5] = tested on: Mycobacterium tuberculosis; test: Antimycobacterial activity against Mycobacterium tuberculosis CNCTC My 331/88 after 14 days by microdilution method; conditions: CNCTC My 331/88, 336 h; outline: as §1
[6] = tested on: Mycobacterium kansasii; test: Antimycobacterial activity against Mycobacterium kansasii 6509/96 after 14 days by microdilution method; conditions: 6509/96, 336 h; outline: as §2
[7] = tested on: Mycobacterium avium; test: Antimycobacterial activity against Mycobacterium avium CNCTC My 330/88 after 14 days by microdilution method; conditions: CNCTC My 330/88, 336 h; outline: as §1
[8] = tested on: Mycobacterium avium; test: Antimycobacterial activity against Mycobacterium avium CNCTC My 330/88 after 21 days by microdilution method; conditions: CNCTC My 330/88, 504 h; outline: as §1

Compound	MIC [1] [µM]	MIC [2] [µM]	MIC [3] [µM]	MIC [4] [µM]	MIC [5] [µM]	MIC [6] [µM]	MIC [7] [µM]	MIC [8] [µM]
CC(C)c1ccc(-n2c(=S)oc3ccc(F)cc3c2=S)cc1	4 (≈ 1.33 µg/mL)	0.5 (≈ 0.166 µg/mL)	8 (≈ 2.65 µg/mL)	4 (≈ 1.33 µg/mL)	0.25 (≈ 0.0829 µg/mL)	2 (≈ 0.663 µg/mL)	0.5 (≈ 0.166 µg/mL)	1 (≈ 0.331 µg/mL)
Cc1ccc(-n2c(=O)oc3ccc(Br)cc3c2=O)cc1	–	16 (≈ 5.31 µg/mL)	62 (≈ 20.6 µg/mL)	–	16 (≈ 5.31 µg/mL)	–	31 (≈ 10.3 µg/mL)	31 (≈ 10.3 µg/mL)
Cc1ccc(-n2c(=O)oc3ccc(Br)cc3c2=S)cc1	2 (≈ 0.696 µg/mL)	1 (≈ 0.348 µg/mL)	4 (≈ 1.39 µg/mL)	4 (≈ 1.39 µg/mL)	0.5 (≈ 0.174 µg/mL)	2 (≈ 0.696 µg/mL)	32 (≈ 11.1 µg/mL)	32 (≈ 11.1 µg/mL)
CCC(C)c1ccc(-n2c(=S)oc3ccc(F)cc3c2=S)cc1 (stereo not drawn)	2 (≈ 0.691 µg/mL)	0.25 (≈ 0.0864 µg/mL)	4 (≈ 1.38 µg/mL)	4 (≈ 1.38 µg/mL)	0.25 (≈ 0.0864 µg/mL)	2 (≈ 0.691 µg/mL)	0.5 (≈ 0.173 µg/mL)	1 (≈ 0.345 µg/mL)
CCc1ccc(-n2c(=O)oc3ccc(Br)cc3c2=O)cc1	8 (≈ 2.77 µg/mL)	8 (≈ 2.77 µg/mL)	16 (≈ 5.54 µg/mL)	16 (≈ 5.54 µg/mL)	8 (≈ 2.77 µg/mL)	16 (≈ 5.54 µg/mL)	32 (≈ 11.1 µg/mL)	32 (≈ 11.1 µg/mL)
CCc1ccc(-n2c(=O)oc3ccc(Cl)cc3c2=O)cc1	16 (≈ 4.83 µg/mL)	16 (≈ 4.83 µg/mL)	16 (≈ 4.83 µg/mL)	16 (≈ 4.83 µg/mL)	8 (≈ 2.41 µg/mL)	16 (≈ 4.83 µg/mL)	16 (≈ 4.83 µg/mL)	32 (≈ 9.66 µg/mL)
CCc1ccc(-n2c(=O)oc3cc(Cl)ccc3c2=O)cc1	16 (≈ 4.83 µg/mL)	8 (≈ 2.41 µg/mL)	16 (≈ 4.83 µg/mL)	16 (≈ 4.83 µg/mL)	8 (≈ 2.41 µg/mL)	16 (≈ 4.83 µg/mL)	8 (≈ 2.41 µg/mL)	16 (≈ 4.83 µg/mL)
CCC(C)c1ccc(-n2c(=S)oc3cc(C)ccc3c2=S)cc1 (stereo not drawn)	2 (≈ 0.683 µg/mL)	0.5 (≈ 0.171 µg/mL)	2 (≈ 0.683 µg/mL)	1 (≈ 0.342 µg/mL)	0.25 (≈ 0.0854 µg/mL)	0.5 (≈ 0.171 µg/mL)	0.25 (≈ 0.0854 µg/mL)	0.5 (≈ 0.171 µg/mL)
CC(C)(C)c1ccc(-n2c(=S)oc3ccc(Cl)cc3c2=S)cc1	8 (≈ 2.9 µg/mL)	0.5 (≈ 0.181 µg/mL)	8 (≈ 2.9 µg/mL)	8 (≈ 2.9 µg/mL)	0.25 (≈ 0.0905 µg/mL)	8 (≈ 2.9 µg/mL)	1 (≈ 0.362 µg/mL)	2 (≈ 0.724 µg/mL)
Cc1ccc2c(=S)n(-c3ccc(C(C)(C)C)cc3)c(=S)oc2c1	2 (≈ 0.683 µg/mL)	0.5 (≈ 0.171 µg/mL)	2 (≈ 0.683 µg/mL)	2 (≈ 0.683 µg/mL)	0.25 (≈ 0.0854 µg/mL)	1 (≈ 0.342 µg/mL)	0.5 (≈ 0.171 µg/mL)	1 (≈ 0.342 µg/mL)
CC(C)c1ccc(-n2c(=O)oc3ccc(F)cc3c2=O)cc1	8 (≈ 2.39 µg/mL)	8 (≈ 2.39 µg/mL)	8 (≈ 2.39 µg/mL)	16 (≈ 4.79 µg/mL)	8 (≈ 2.39 µg/mL)	8 (≈ 2.39 µg/mL)	8 (≈ 2.39 µg/mL)	16 (≈ 4.79 µg/mL)
Cc1ccc2c(=O)n(-c3ccc(C(C)C)cc3)c(=O)oc2c1	–	–	–	–	–	32 (≈ 9.45 µg/mL)	–	–
CCC(C)c1ccc(-n2c(=O)oc3ccc(F)cc3c2=O)cc1 (stereo not drawn)	8 (≈ 2.51 µg/mL)	8 (≈ 2.51 µg/mL)	8 (≈ 2.51 µg/mL)	8 (≈ 2.51 µg/mL)	8 (≈ 2.51 µg/mL)	4 (≈ 1.25 µg/mL)	8 (≈ 2.51 µg/mL)	8 (≈ 2.51 µg/mL)
CCC(C)c1ccc(-n2c(=O)oc3cc(C)ccc3c2=O)cc1 (stereo not drawn)	–	–	–	–	–	32 (≈ 9.9 µg/mL)	–	–
CCCCc1ccc(-n2c(=O)oc3ccc(Cl)cc3c2=O)cc1	8 (≈ 2.64 µg/mL)	16 (≈ 5.28 µg/mL)	8 (≈ 2.64 µg/mL)	16 (≈ 5.28 µg/mL)	16 (≈ 5.28 µg/mL)	8 (≈ 2.64 µg/mL)	16 (≈ 5.28 µg/mL)	16 (≈ 5.28 µg/mL)
